≈ marks a conversion by molar mass, not a printed value. Calls of active or inactive are those of the source. The calls are words filed in the database; no cut-off is given here.

Usually MIC stands for the least concentration at which growth counts as inhibited. As usually defined, the EC50 is the concentration that produces a half-maximal response. Low readings indicate a more potent agent, high ones a less potent agent.

One experiment has as its system Escherichia coli. In words: Antibacterial activity against Escherichia coli at 5 mM incubated for 18 hrs by AlamarBlue assay. The format is functional, organism-based.
Details: not given
For orientation: Alamar Blue is a resazurin reagent that responds to reducing activity.
`CO[C@H]1C=C[C@@H](OC(=O)c2ccccc2)[C@@H](OC)[C@]1(O)COC(=O)c1ccccc1`: the outcome was inactive.

As for `COc1cc(O)c(Cc2ccccc2O)c(O)c1C(=O)CCc1ccccc1` [UVARETIN], the outcome was inactive.

`COc1ccccc1COC(=O)c1ccccc1`: the result was inactive.

As to `CO[C@H]1[C@H](OC(=O)c2ccccc2)C=C[C@H](Cl)[C@]1(O)COC(=O)c1ccccc1`, the result was inactive.

In the case of `COc1c(Cc2ccccc2O)c(O)c(Cc2ccccc2O)c(O)c1C(=O)CCc1ccccc1`, the result was inactive.

In the case of `CC[C@H](CC[C@@H](C)[C@H]1CC[C@H]2[C@@H]3CC=C4C[C@@H](O)CC[C@]4(C)[C@H]3CC[C@]12C)C(C)C`, the result was inactive.

As for `O=C(OCc1ccccc1)c1ccccc1`, the outcome was inactive.

Regarding `CC(=O)O[C@@H]1C=C[C@@H](OC(=O)c2ccccc2)[C@H](O)[C@]1(O)COC(=O)c1ccccc1`, the outcome was inactive.

With `COc1cc(O)cc(O)c1C(=O)CCc1ccccc1`, the result was inactive.

On to `CC[C@H](/C=C/[C@@H](C)[C@H]1CC[C@H]2[C@@H]3CC=C4C[C@@H](O)CC[C@]4(C)[C@H]3CC[C@]12C)C(C)C`, for which the outcome was inactive.

On to `COc1ccc(C(=O)C(C)c2ccc(O)cc2)c(O)c1` (centres undefined), for which the result was inactive.

With `CO[C@@H]1[C@H](OC(=O)c2ccccc2)C=C[C@@H](O)[C@@]1(O)COC(=O)c1ccccc1`, the outcome was inactive.

Another experiment deals with Bacillus subtilis. Description: Antibacterial activity against Bacillus subtilis incubated for 18 hrs by AlamarBlue assay.
Details: not given
The experiment is classed as functional.
In turn, `COc1cc(O)c(Cc2ccccc2O)c(O)c1C(=O)CCc1ccccc1` [UVARETIN] yielded an MIC of 18 µM (≈ 6.81 µg/mL).

The next experiment has as its system MCF7. In words: Cytotoxicity against human MCF7 cells after 24 hrs by PrestoBlue cell viability reagent based assay. The experiment is classed as functional. Conditions: MCF7, 24 h. In a few lines: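 MCF-7 cells were kept in exponential growth in DMEM with 10% fetal calf serum, reseeded in 96-well plates, and settled 24 h. Compounds were added from DMSO stock (final solvent 0.3% v/v) in 2-fold dilutions for 24 h. Viability was read as resorufin fluorescence (ex 544/em 590 nm) and expressed as % of solvent-only control. EC50 came from three independent replicate experiments.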
In the case of `COc1cc(O)c(Cc2ccccc2O)c(O)c1C(=O)CCc1ccccc1` [UVARETIN], the EC50 was 10.2 µM.
